According to PMC5643981 (Chemical Science, 2017):
Marks after values point to notes of the source that are not given here.

Key:
[1] = tested on: Pseudomonas aeruginosa strain PAO1 biofilm; assay: Biofilm inhibition; type: cell-based
Method in brief: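 PAO1 grown overnight in LB at 37 °C with 180 rpm shaking, washed in 0.25% (w/v) nutrient broth no. 2 and set to OD600 1. 20 μL goes into 180 μL of the same medium with sterile-filtered test compound and polymyxin B. Incubated humid, static, 24–25 h at 37 °C, washed twice with water. Viability read by 0.5 mM WST-8 + 20 μM phenazine ethosulfate (2.5–3 h, 37 °C), supernatant A450.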

[2] = tested on: Pseudomonas aeruginosa strain PAO1 biofilm; assay: Dispersal of preformed biofilm; type: cell-based
Method in brief: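 Biofilm formed 24 h at 37 °C, static, in 0.25% (w/v) nutrient broth no. 2 from washed overnight PAO1 (OD600 1) without compound. Wells washed twice with water, then given sterile-filtered test compound plus polymyxin B in the same broth for another 24 h at 37 °C, static. After two washes, stained with 0.5 mM WST-8 + 20 μM phenazine ethosulfate (2.5–3 h, 37 °C); supernatant A450 read.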

Polymyxin B [Pmx]
MBIC of Pmx +0.5 μg mL^–1 36b ([1]; Pmx in the presence of 0.5 μg mL^–1 36b): 1.5 μg mL^–1
MBIC of Pmx +1 μg mL^–1 29b ([1]; Pmx in the presence of 1 μg mL^–1 29b): 1.5 μg mL^–1
Dispersal, Pmx with 29b ([2]; Measured with 8 μg mL^–1 of 29b in the presence of 1.5 μg mL^–1 of Pmx): 100% ^i
Dispersal, Pmx with 36b ([2]; Measured with 8 μg mL^–1 of 36b in the presence of 1.5 μg mL^–1 of Pmx): 100% ^i
